From paper PMC5415879 (Molecular Pharmaceutics, 2017)
Where no end group is shown, it is not given here.

Assays:
Assay type in all cases: physicochemical
[1] = Critical aggregation concentration, Nile red assay; details: Nile red fluorescence (Ex550/Em635), PBS pH 7.4, 0.1 to 500 μg/mL, overnight incubation at room temperature; intersection of two linear fits
[2] = Particle morphology by atomic force microscopy; details: nanostructures immobilized on poly-L-lysine coated mica, room temperature
[3] = Particle morphology and size by transmission electron microscopy; details: 0.1 mg/mL in HEPES 10 mM, negative staining with 2% uranyl acetate
Summary of the method: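 Applies to peptide–pNIPAm self-assembled particles. Samples at 0.1 mg/mL in 10 mM HEPES are applied to prewarmed carbon-coated copper grids for 2 min, and excess liquid is blotted off with filter paper. Grids are negatively stained with 2% uranyl acetate for 45 s and dried 10 min at room temperature. Morphology and size are then read from TEM images.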

Substance: Ac-AAVVLLLWGQAEPDRAHYNIVTF [HPV-SA]
- critical aggregation concentration (CAC) [1]: ca. 15 μM
- particle diameter by AFM [2]: ~100 nm

Substance: HPV16 E7_43–57-poly(DMAm) [HPV-pDMAm]
- particle size by TEM [3]: no particles

Substance: HPV16 E7_43–57-poly(NIPAm) [HPV-pNIPAm]
- particle size by TEM [3]: 20–80 nm

Substance: OVA250–264-poly(NIPAm) [OVA-pNIPAm]
- particle size by TEM [3]: 20–80 nm
